# Results from different studies.
# OfChi-h: Chitinase (OfChi-h, Ostrinia furnacalis, UniProt Q4AE59)
# SLC22A12: Solute carrier family 22 member 12 (SLC22A12, Homo sapiens, UniProt Q96S37)
# WDR5: WD repeat-containing protein 5 (WDR5, Homo sapiens, UniProt P61964)
# F10: Coagulation factor X (F10, Homo sapiens, UniProt P00742)
SMILES,target,test,setting,measurement,result
CCNC(=O)N1CCN(c2nc(NC3CCN(C(=O)[C@@H](CCc4ccc(OC)cc4)NC(=O)[C@@H]4CCCCN4C(=O)C(=O)C(C)(C)CC)CC3)nc(N(Cc3cnn(C)c3)C3CC3)n2)CC1,"Bromodomain-containing protein 9 (BRD9, Homo sapiens, UniProt Q9H8M2)","binding, SPR",,Kd,> 10 µM
CCCCc1ccc(CNc2nc(N(C)C)nc(N(C)C)c2/N=N/c2ccc(Cl)cc2)cc1,OfChi-h,"enzyme activity, inhibitor, fluorescence",,Ki,0.0194 µM
Nc1ncnc2c1ncn2[C@@H]1O[C@H](CO)[C@@H](O)[C@H]1O,SLC22A12,"transporter uptake, inhibitor, radiometric",oocytes,IC50,> 10000 µM
C[C@@H]1CN(c2ccc(-c3cc(C(=O)NCCOCCOCCOCCOCCNC(=O)Cn4cc(-c5[nH]cc(C(=O)N[C@@H](CC(N)=O)c6ccc(F)c(Cl)c6)c5-c5ccc(Cl)cc5F)cn4)ccc3F)cc2NC(=O)c2c[nH]c(=O)cc2C(F)(F)F)C[C@H](C)N1C,WDR5,"binding, SPR",,Kd,0.0375 µM
CC(=O)N[C@H]1Cc2ccc(cc2)OC/C=C/C[C@@H](C(=O)N[C@@H](CCCNC(=N)N)C(=O)c2nc3ccccc3s2)NC(=O)[C@H](CC(C)C)NC1=O,F10,"enzyme activity, inhibitor, absorbance",with preincubation,IC50,0.122 µM
C[C@@H]1CN(c2ccc(-c3cc(C(=O)NCCOCCOCCOCCOCCOCCOCCNC(=O)/C=C/c4[nH]cc(C(=O)N[C@@H](CC(N)=O)c5ccc(F)c(Cl)c5)c4-c4ccc(Cl)cc4F)ccc3F)cc2NC(=O)c2ccc(F)cc2C(F)(F)F)C[C@H](C)N1C,WDR5,"binding, SPR",,Kd,0.0808 µM
Cn1c(=O)c2c(ncn2C)n(C)c1=O,SLC22A12,"transporter uptake, inhibitor, radiometric",oocytes,IC50,> 5000 µM
C=CS(=O)(=O)c1ccc(Nc2nc(OCC3CCCCC3)c3nc[nH]c3n2)cc1,"Gasdermin-D (GSDMD, Homo sapiens, UniProt P57764)","binding, MST",,Kd,36.1 µM
O=C(NO)c1cncc(OS(=O)(=O)Oc2ccc(-n3ccnc3)cc2)c1,"Histone deacetylase 7 (HDAC7, Homo sapiens, UniProt Q8WUI4)","enzyme activity, inhibitor, fluorescence",,IC50,5.07 µM
CC(=O)N[C@H]1Cc2ccc(cc2)OC/C=C\CNC(=O)C[C@@H](C(=O)N[C@@H](CCCNC(=N)N)C(=O)c2nc3ccccc3s2)NC(=O)[C@H](CC(C)C)NC1=O,F10,"enzyme activity, inhibitor, absorbance",with preincubation,IC50,3.18 µM
CN(C)c1nc(NCc2cccc(C(F)(F)F)c2)c(/N=N/c2ccc(Cl)cc2)c(N(C)C)n1,OfChi-h,"enzyme activity, inhibitor, fluorescence",,IC50,0.3 µM
